Sampled rows, rich in hits. Any-hit rate of the full collection: about 2.3%.
V1R ag counter: V1a receptor agonism, counter-screen for OXTR agonists; CHO-V1R cells, Fluo-8 calcium fluorescence, agonist mode; 0% DMSO, 100% 3 nM vasopressin; activation, % at 3 µM; hit rate 0.25% among 320,000; AID 2797;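 active means activation above the mean activation of all tested compounds plus 3 SD, per screening run, cut at about 20% in these data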;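 further: signal is peak over basal fluorescence ratio across a 100 second FLIPR read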
Target sequence (P37288 whole entry, looked up): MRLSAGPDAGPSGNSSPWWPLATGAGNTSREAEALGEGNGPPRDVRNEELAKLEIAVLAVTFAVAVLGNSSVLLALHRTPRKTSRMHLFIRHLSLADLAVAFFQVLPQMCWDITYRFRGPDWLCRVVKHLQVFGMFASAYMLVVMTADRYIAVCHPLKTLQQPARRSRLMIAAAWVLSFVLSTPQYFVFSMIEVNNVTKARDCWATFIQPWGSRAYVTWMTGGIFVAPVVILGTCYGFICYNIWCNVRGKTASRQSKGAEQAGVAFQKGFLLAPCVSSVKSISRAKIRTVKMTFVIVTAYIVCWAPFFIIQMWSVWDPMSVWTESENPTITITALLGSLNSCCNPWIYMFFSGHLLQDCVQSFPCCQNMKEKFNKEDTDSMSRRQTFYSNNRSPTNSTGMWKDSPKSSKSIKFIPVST
TAAR1 antagonist: human TAAR1 antagonism | CHO RD-HGA16 TAAR1, Fluo-8 calcium fluorescence, antagonist | AID 624466 | Q96RJ0 | inhibition, % at 3 µM | hit rate 1.5% among 360,000;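 active means inhibition above a per-plate cutoff, the mean inhibition of test compounds on that plate plus 3 SD, cut at about 49% in these data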;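 further: 0% = DMSO plus EC80 beta-PEA response and 100% = DMSO alone without agonist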
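test system = CHO RD-HGA16 cells bearing hTAAR1 | replication = singlicate | controls = DMSO-only wells and EC80 β-PEA-stimulated wells | reagent = EC80 β-phenethylamine stimulus | read-out basis = percent inhibition of PEA-evoked calcium signal, max/basal emission ratio | schedule = seeding 17-24 h prior, 75-min 37 °C, 30-min RT dye loading | signal = kinetic Fluo-8 calcium fluorescence measurement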
OXTR ag: agonists of human oxytocin receptor; P30559; CHO-OTR cells, Fluo-8 calcium fluorescence; normalized: DMSO 0%, oxytocin 100%; activation, % at 3 µM; hit rate 0.32% among 320,000; AID 2435;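 active means activation above the mean of all tested compounds plus 3 SD, cutoff set per screening run, cut at about 20% in these data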;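 further: peak over basal fluorescence ratio from a 100 s FLIPR kinetic read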
Target sequence (P30559 whole entry, looked up): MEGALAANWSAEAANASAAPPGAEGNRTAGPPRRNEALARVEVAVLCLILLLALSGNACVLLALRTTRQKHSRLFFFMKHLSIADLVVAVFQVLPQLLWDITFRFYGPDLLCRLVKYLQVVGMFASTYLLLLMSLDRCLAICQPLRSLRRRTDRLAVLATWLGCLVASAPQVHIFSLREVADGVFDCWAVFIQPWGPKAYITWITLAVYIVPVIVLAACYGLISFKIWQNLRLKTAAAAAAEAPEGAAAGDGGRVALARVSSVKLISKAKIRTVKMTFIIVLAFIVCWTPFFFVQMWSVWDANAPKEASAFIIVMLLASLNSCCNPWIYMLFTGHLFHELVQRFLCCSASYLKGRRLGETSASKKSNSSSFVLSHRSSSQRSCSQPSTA
TAAR1 agonist: human TAAR1 agonism; hit rate 0.99% among 360,000; AID 624467; CHO RD-HGA16 TAAR1, Fluo-8 calcium fluorescence; vehicle wells 0%, saturating PEA agonist 100%; activation, % at 3 µM;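 active means activation above the mean activation of all test compounds in the run plus 3 SD, cut at about 38% in these data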
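Test system: RD-HGA16 (CHO) cells co-expressing Gα16 and hTAAR1; dosing: one-point dosing at 3 µM (nominal); timing: 17-24 h seeding, 75 min 37 °C dye, 30 min RT; signal: kinetic Fluo-8 calcium fluorescence; read-out basis: % activation relative to PEA EC100 response; controls: DMSO and PEA EC100; replicates: n 1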
OXTR potentiator: human OXTR potentiation; CHO-OTR cells, Fluo-8 calcium fluorescence, potentiator mode; 0% = oxytocin EC15, 100% = EC100; activation, % at 3 µM; hit rate 0.061% among 320,000;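 active means activation above that plate's cutoff, the mean activation of tested compounds plus 3 SD, cut at about 6.6% in these data, passing the limit was not always enough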;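 further: 100% uses oxytocin at 75 nM as the full agonist control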
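Assay system: CHO cell line stably expressing human OTR | Also added: Oxytocin at about EC15, sub-maximal agonist stimulus | Times: Compound 6 min at room temperature before oxytocin, 100 s read | Measured by: Fluo-8 intracellular calcium fluorescence, ex 470-495, em 515-575 nm | Controls: EC15 oxytocin alone as 0%, 75 nM oxytocin as 100%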
TAAR1 ag confirm: confirmation of human TAAR1 agonists; hit rate 82% among 2,400; shares compounds with TAAR1 agonist; activation, % at 3 µM; CHO RD-HGA16 TAAR1, Fluo-8 calcium fluorescence; scaled: DMSO 0%, maximal phenethylamine 100%; AID 651783;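 active means activation above a cutoff set at the run's mean compound activation plus 3 SD, cut at about 39% in these data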
Ga16 ag counter: nonselective agonism, TAAR1 counter-screen; shares compounds with TAAR1 agonist; CHO-Ga16 parental, Fluo-8 calcium fluorescence; normalized to maximal ATP response, DMSO zero; activation, % at 3 µM; hit rate 50% among 2,400; AID 651787;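 active means activation above the run cutoff, the mean activation over all tested wells plus 3 SD, cut at about 12% in these data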;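 further: 0% = DMSO wells and 100% = maximal ATP response on the peak over basal ratio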
TAAR1 desens: TAAR1 response desensitization, agonist counter-screen | hit rate 46% among 2,400 | CHO RD-HGA16 hTAAR1, Fluo-8 calcium, beta-PEA response inhibition | inhibition, % at 3 µM | shares compounds with TAAR1 agonist;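 active means inhibition above the run cutoff, the mean inhibition of all test compounds plus 3 SD, cut at about 49% in these data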;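 further: beta-PEA stimulus applied at its EC80; loss of beta-PEA calcium signal after compound pretreatment read as receptor desensitization; 0% = DMSO with beta-PEA at EC80 and 100% = DMSO alone without agonist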
Ga16 nonsel ant: nonselective Ga16 antagonism, counter-screen | shares compounds with TAAR1 agonist | CHO-Ga16 ATP-induced calcium, Fluo-8 fluorescence | inhibition, % at 3 µM | hit rate 39% among 2,400 | AID 651952;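 active means inhibition above the plate's mean compound inhibition plus 3 SD, computed per plate, cut at about 22% in these data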;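 further: 0% = EC80 ATP with DMSO and 100% = DMSO wells without ATP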
The depositor's hits bear a star; . = not tested or not shown; + = active, no number.

SMILES | V1R ag counter | TAAR1 antagonist | OXTR ag | TAAR1 agonist | OXTR potentiator | TAAR1 ag confirm | Ga16 ag counter | TAAR1 desens | Ga16 nonsel ant
O=C(Cn1nnc(N2CCCC2)n1)N/N=C/c1ccc(Cl)cc1 | 3.4 | -4.3 | 7.0 | 57.9* | -4.3 | 84.8* | 4.7 | 28.3 | 1.6
CCN(CC)C1=CC2=CC(=C(C#N)C#N)CCC2CC1 (stereo unspecified) | 750.5* | 109.2* | 807.3* | 999.8* | -20.8 | + | + | 106.4* | 103.0*
c1ccc(C2OCC3(CO2)COC(c2ccccc2)OC3)cc1 (stereo unspecified) | 1.3 | 1.0 | -0.8 | 59.1* | -10.1 | 3.0 | 4.0 | 3.5 | 2.2
COc1ccccc1S(=O)(=O)Cc1ccc(C(=O)N2CCN(c3ccccc3)CC2)o1 | 3.6 | 14.2 | 1.0 | 22.6 | -8.2 | . | . | . | .
O=C(NCCc1ccccc1)C1(S(=O)(=O)c2ccc(Cl)cc2)CC1 | -0.7 | -5.7 | -2.0 | -0.3 | -8.5 | . | . | . | .
O=[N+]([O-])c1ccc(S(=O)(=O)Nc2ccncc2)cc1 | -1.2 | -13.3 | -0.4 | 7.7 | -10.5 | . | . | . | .
COC(=O)[C@@]12C[C@@H](CC(=O)NCCc3ccccc3OC)C(=O)N(Cc3ccc4c(c3)OCO4)C1=CCC(C)(C)C2 | . | 51.0* | . | 60.9* | . | 100.3* | 0.1 | 58.5* | -1.1
CCc1cc2c(COC(=O)c3cc(S(=O)(=O)N4CCOCC4)ccc3F)cc(=O)oc2cc1O | 4.5 | 47.8 | 3.5 | 6.3 | -5.4 | . | . | . | .
Cc1ccc(-n2nnnc2SCC(=O)c2c(N)n(C3CC3)c(=O)[nH]c2=O)c(C)c1 | 2.0 | -17.9 | 1.1 | 54.7* | 3.8 | 24.2 | 7.7 | -6.4 | -8.9
CNc1ccccc1C(=O)OCC(=O)Nc1ccc2c(c1)OCO2 | -0.8 | -4.9 | -0.9 | 2.5 | -5.8 | . | . | . | .
Cc1ccc(C(O)c2ncc(-c3ccccc3Cl)[nH]2)cc1F (stereo unspecified) | . | -19.0 | . | 11.1 | . | . | . | . | .
O=C(Cc1ccccc1)NC(=S)Nc1cccc(C(F)(F)F)c1 | 11.9 | 43.1 | 7.9 | 55.5* | -11.5 | 33.2 | 14.5* | 38.3 | 17.9
O=C(Nc1ccccc1F)c1ccc(CNS(=O)(=O)c2cccc(C(F)(F)F)c2)cc1 | 2.4 | 39.6 | 0.8 | 46.3* | -15.4 | 29.0 | 16.4* | 25.5 | 17.5
CC(C)C(=O)N1CCC(n2nccc2NC(=O)CCc2ccccc2)CC1 | 1.2 | -4.4 | 0.8 | -1.0 | 0.0 | . | . | . | .
CCOc1ccc(/C=N/NC(=O)c2nnn(-c3nonc3N)c2-c2cccs2)cc1 | 21.7* | 69.8* | 35.3* | 124.9* | -10.7 | 120.4* | 91.5* | 76.2* | 46.0*
CCN(CC)S(=O)(=O)c1cnccc1N1CCN(c2cccc(Cl)c2)CC1 | 1.7 | -22.7 | 2.7 | 0.3 | -1.8 | . | . | . | .
OC(c1ccccc1)(c1ccccc1)C1CCN(CCCOc2ccc(-c3cccnc3)cc2)CC1 | . | 37.2 | . | 53.3* | . | 32.7 | 20.9* | 29.6 | 28.6*
CC1=C(C)CS(=O)N(S(=O)(=O)c2ccc(Cl)cc2)C1 (stereo unspecified) | 6.2 | 35.8 | 2.1 | 76.6* | -7.0 | 77.2* | 54.2* | 25.8 | 15.4
CCOc1ccc(C(=O)Nc2ncccc2Cl)cc1 | -1.6 | 5.1 | -1.0 | 1.2 | -6.1 | . | . | . | .
CCOC(=O)C1(C)CCN1C(=O)c1cccs1 (stereo unspecified) | . | 3.8 | . | 0.3 | . | . | . | . | .
C[C@H](O)[C@@H]1C(=O)N2CCc3c([nH]c4c(-c5ccc6c(c5)OCO6)cccc34)[C@@H]2C[C@@H]1N(C)C(=O)Nc1ccccc1 | . | 24.5 | . | 4.2 | . | . | . | . | .
O=C1/C(=C\c2ccc(Br)o2)Cc2ccccc21 | -1.7 | 31.8 | -2.1 | 50.4* | -0.1 | 6.8 | 9.5 | -11.8 | -1.4
COc1cc(CNC2CCCC2)cc(Cl)c1OCc1ccc(F)cc1 | 11.2 | -2.1 | 13.3 | 22.7 | -11.3 | . | . | . | .
Cc1cccc(-c2noc(CCC(=O)NCCc3ccccc3)n2)c1 | 3.6 | 12.3 | 3.8 | 16.9 | -15.3 | . | . | . | .
COc1ccc(/C=C/c2cc[n+](C(=O)Cc3ccccc3)cc2)cc1 | 1.1 | -7.7 | 3.0 | 46.6* | -2.7 | 69.9* | 3.2 | 29.9 | 8.6
SMILES | V1R ag counter | TAAR1 antagonist | OXTR ag | TAAR1 agonist | OXTR potentiator | TAAR1 ag confirm | Ga16 ag counter | TAAR1 desens | Ga16 nonsel ant
O=C1NC(Cc2ccccc2)c2nc3cc(F)ccc3c(=O)n2-c2cc(Cl)ccc21 (stereo unspecified) | 1.7 | 23.8 | 4.5 | 72.2* | 3.3 | 49.9* | 16.6* | 13.9 | 11.7
N#Cc1cnc(=S)n(-c2cc(C(F)(F)F)cc(C(F)(F)F)c2)c1N | . | -4.0 | . | 3.9 | . | . | . | . | .
NS(=O)(=O)c1ccc(NC(=S)NCCc2ccccc2)cc1 | -0.2 | 32.5 | 1.0 | 54.2* | -5.5 | 81.8* | 1.3 | 68.3* | 4.3
CCOc1ccc(CCNC(=O)CN2C(=O)c3cccnc3Oc3ccc(C)cc32)cc1OCC | 0.1 | 25.1 | -0.8 | 1.1 | -8.9 | . | . | . | .
O=C1COc2ccc(C(=O)COC(=O)Cc3ccc(Cl)cc3)cc2N1 | 0.4 | 3.1 | 1.5 | 1.5 | -29.9 | . | . | . | .
CC(=O)NCCNc1nc(NCc2ccccc2)nc2ccsc12 | . | 92.2* | . | 90.6* | . | 108.6* | 23.4* | 101.5* | 53.0*
COc1cc(OC)c(-n2cc(-c3ccc(OC)c(OC)c3)[nH]c2=S)cc1Cl | . | 34.8 | . | 96.0* | . | 2.0 | 2.3 | 1.1 | 5.2
COc1ccccc1N(C)S(=O)(=O)c1ccc(C(=O)Nc2ccc3nc(C)sc3c2)cc1 | 3.9 | 43.4 | 3.3 | 7.3 | -10.9 | . | . | . | .
COc1ccc(CC(=O)NC(=S)Nc2ccc(S(N)(=O)=O)cc2)cc1 | 24.4* | 28.4 | 24.6* | 80.9* | -13.0 | 88.2* | 39.6* | 46.5 | 27.9*
CCOc1ccc(OCCC(=O)N2CCN(S(=O)(=O)c3ccc(OCC)cc3)CC2)cc1 | 8.6 | -6.9 | 2.5 | 2.0 | -6.3 | . | . | . | .
O=C(c1ccccc1)N1CCC(c2nc(-c3ccc(S(=O)(=O)NCC4CCCO4)cc3)no2)CC1 (stereo unspecified) | 9.2 | 32.7 | 15.8 | 43.2* | -10.4 | 10.1 | 9.7 | 16.4 | 26.9*
CCc1cc(=O)oc2cc(OC(C)C(=O)NCc3ccccn3)ccc12 (stereo unspecified) | 1.4 | 1.9 | -0.5 | 0.7 | -2.7 | . | . | . | .
